# Test results: ChEMBL document CHEMBL3867440, “Hernandezine, a Bisbenzylisoquinoline Alkaloid with Selective Inhibitory Activity against Multidrug-Resistance-Linked ATP-Binding Cassette Drug Transporter ABCB1” (J Nat Prod, 2016); call rule not given here
# How the values were obtained:
# [1] = target: T1, ATP-dependent translocase ABCB1 (Homo sapiens, UniProt P08183); test: Inhibition of human ABCB1 transfected in HEK293 cells assessed as potentiation of doxorubicin-induced cytotoxicity by measuring doxorubicin resistance ratio at 100 nM after 72 hrs by CCK8 assay relative to parental HEK293 cells (reference value: 96); format: cell-based; settings: hek293, 72 h, 0.1 µM
# T1 sequence (P08183 whole entry): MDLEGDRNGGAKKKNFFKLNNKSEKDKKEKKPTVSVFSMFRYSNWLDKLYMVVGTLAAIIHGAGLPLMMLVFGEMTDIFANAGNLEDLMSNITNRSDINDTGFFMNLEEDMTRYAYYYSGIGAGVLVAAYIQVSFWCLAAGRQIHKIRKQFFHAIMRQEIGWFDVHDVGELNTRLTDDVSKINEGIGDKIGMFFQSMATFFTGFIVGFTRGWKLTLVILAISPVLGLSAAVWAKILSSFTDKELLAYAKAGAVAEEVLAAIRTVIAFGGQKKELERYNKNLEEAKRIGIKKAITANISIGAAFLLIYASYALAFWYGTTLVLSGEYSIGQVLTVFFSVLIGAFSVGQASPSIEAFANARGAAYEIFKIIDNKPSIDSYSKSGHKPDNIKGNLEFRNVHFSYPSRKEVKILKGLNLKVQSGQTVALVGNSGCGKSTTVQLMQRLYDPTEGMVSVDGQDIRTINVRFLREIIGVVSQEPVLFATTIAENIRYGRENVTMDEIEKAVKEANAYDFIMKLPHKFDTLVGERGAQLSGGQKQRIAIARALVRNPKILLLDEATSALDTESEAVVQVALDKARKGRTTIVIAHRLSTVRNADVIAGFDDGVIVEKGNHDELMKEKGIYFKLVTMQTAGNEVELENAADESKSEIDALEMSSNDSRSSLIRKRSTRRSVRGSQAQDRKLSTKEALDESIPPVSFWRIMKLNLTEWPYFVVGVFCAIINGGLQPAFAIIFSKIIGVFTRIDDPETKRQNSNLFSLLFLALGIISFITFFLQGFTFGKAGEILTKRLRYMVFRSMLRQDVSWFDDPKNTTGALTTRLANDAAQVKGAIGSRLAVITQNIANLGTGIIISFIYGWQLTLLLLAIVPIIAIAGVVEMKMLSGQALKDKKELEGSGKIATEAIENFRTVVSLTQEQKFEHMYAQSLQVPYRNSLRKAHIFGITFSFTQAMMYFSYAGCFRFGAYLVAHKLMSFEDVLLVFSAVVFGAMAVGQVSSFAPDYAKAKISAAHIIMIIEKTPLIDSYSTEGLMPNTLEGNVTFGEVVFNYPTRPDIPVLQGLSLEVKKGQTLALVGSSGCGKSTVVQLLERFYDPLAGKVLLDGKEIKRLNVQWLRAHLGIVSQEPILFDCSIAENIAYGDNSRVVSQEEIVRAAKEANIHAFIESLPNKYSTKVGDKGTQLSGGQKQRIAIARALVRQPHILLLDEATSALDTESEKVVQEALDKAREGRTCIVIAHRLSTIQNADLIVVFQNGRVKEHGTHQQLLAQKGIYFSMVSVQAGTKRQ
# [2] = target: T1, ATP-dependent translocase ABCB1; test: Inhibition of human ABCB1 transfected in HEK293 cells assessed as potentiation of doxorubicin-induced cytotoxicity by measuring doxorubicin resistance ratio at 200 nM after 72 hrs by CCK8 assay relative to parental HEK293 cells (reference value: 96); format: cell-based; settings: hek293, 72 h, 0.2 µM
# [3] = target: T1, ATP-dependent translocase ABCB1; test: Inhibition of human ABCB1 transfected in HEK293 cells assessed as potentiation of doxorubicin-induced cytotoxicity by measuring doxorubicin resistance ratio at 500 nM after 72 hrs by CCK8 assay relative to parental HEK293 cells (reference value: 96); format: cell-based; settings: hek293, 72 h, 0.5 µM
# [4] = target: Multidrug resistance-associated protein 1 (Homo sapiens, UniProt P33527); test: Inhibition of human ABCC1 transfected in HEK293 cells assessed as potentiation of etoposide-induced cytotoxicity by measuring etoposide resistance ratio at 500 nM after 72 hrs by CCK8 assay relative to parental HEK293 cells (reference value: 350); format: cell-based; settings: hek293, 72 h, 0.5 µM
# Multidrug resistance-associated protein 1, sequence (P33527 whole entry): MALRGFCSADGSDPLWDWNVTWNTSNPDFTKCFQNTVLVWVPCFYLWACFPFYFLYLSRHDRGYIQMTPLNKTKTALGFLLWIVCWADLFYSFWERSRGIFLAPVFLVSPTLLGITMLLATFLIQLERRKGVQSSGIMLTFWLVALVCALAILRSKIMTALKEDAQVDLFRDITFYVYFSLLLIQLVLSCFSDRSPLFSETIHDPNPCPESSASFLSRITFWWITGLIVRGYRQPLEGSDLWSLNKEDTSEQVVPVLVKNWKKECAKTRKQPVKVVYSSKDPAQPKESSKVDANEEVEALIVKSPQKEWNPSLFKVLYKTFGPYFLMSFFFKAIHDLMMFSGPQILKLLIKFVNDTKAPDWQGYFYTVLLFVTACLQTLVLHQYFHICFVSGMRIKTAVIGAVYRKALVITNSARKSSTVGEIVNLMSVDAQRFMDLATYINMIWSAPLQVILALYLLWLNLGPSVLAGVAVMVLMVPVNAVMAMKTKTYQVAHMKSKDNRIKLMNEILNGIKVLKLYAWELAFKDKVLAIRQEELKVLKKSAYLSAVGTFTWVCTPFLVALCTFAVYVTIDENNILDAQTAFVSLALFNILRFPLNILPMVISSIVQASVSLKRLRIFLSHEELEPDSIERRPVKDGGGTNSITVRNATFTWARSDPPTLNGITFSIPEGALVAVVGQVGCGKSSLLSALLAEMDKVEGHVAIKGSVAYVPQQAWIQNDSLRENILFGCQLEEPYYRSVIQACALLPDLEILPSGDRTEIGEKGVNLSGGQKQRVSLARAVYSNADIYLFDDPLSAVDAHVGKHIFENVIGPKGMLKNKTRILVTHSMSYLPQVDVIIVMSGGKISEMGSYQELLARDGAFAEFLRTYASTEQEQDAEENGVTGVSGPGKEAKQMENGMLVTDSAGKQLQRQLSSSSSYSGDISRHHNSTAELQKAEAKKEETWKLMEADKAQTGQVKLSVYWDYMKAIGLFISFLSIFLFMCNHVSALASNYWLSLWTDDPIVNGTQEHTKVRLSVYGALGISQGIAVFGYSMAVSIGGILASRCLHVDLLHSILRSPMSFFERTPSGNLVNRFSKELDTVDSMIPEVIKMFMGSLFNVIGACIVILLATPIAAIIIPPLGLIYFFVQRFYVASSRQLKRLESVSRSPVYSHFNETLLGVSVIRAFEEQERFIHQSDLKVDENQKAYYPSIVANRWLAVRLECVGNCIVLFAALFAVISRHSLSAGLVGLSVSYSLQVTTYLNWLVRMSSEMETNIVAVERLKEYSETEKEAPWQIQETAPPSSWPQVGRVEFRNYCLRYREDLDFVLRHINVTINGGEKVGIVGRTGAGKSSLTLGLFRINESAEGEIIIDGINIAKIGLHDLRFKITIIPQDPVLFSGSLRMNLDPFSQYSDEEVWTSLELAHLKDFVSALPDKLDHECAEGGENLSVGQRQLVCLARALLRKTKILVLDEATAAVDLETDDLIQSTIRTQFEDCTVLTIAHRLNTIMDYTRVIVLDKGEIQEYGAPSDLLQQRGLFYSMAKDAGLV
# [5] = target: T1, ATP-dependent translocase ABCB1; test: Inhibition of ABCB1 in human NCI-ADR-RES cells assessed as reduction of calcein efflux at 1 uM by -based FACS analysis; format: cell-based
# Procedure, shortened: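 Trypsinized cells were resuspended in IMDM with 5% FCS. Calcein-AM was added to 3 × 10^5 cells in 4 mL IMDM, with or without 1 μM test compound or 3 μM tariquidar. Intracellular calcein fluorescence was read immediately by flow cytometry, with the drug-sensitive parental line run in parallel.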
# [6] = target: T1, ATP-dependent translocase ABCB1; test: Inhibition of ABCB1 in human KBV1 cells assessed as potentiation of doxorubicin-induced cytotoxicity by measuring doxorubicin resistance ratio at 100 nM after 72 hrs by MTT assay relative to parental KB-3-1 cells (reference value: 34); format: cell-based; settings: kbv1, 72 h, 0.1 µM
# Procedure, shortened: (§1)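 Cells were kept in drug-free DMEM with 10% FCS for 7 days before assay, then plated at 5000 cells/well for 24 h. Drug at various concentrations was added with a nontoxic fixed level of modulator for 72 h, and the read-out was MTT. IC50 came from fitted curves (≥3 experiments). RR = IC50 of the resistant line / IC50 of the parental line.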
# [7] = target: T1, ATP-dependent translocase ABCB1; test: Inhibition of ABCB1 in human KBV1 cells assessed as potentiation of colchicine-induced cytotoxicity by measuring colchicine resistance ratio at 50 nM after 72 hrs by MTT assay relative to parental KB-3-1 cells (reference value: 55); format: cell-based; settings: kbv1, 72 h, 0.05 µM; procedure, shortened: as §1
# [8] = target: T1, ATP-dependent translocase ABCB1; test: Inhibition of ABCB1 in human KBV1 cells assessed as potentiation of vincristine-induced cytotoxicity by measuring vincristine resistance ratio at 500 nM after 72 hrs by MTT assay relative to parental KB-3-1 cells (reference value: 356); format: cell-based; settings: kbv1, 72 h, 0.5 µM; procedure, shortened: as §1
# [9] = target: T1, ATP-dependent translocase ABCB1; test: Inhibition of ABCB1 in human NCI-ADR-RES cells assessed as potentiation of doxorubicin-induced cytotoxicity by measuring doxorubicin resistance ratio at 500 nM after 72 hrs by MTT assay relative to parental OVCAR8 cells (reference value: 46); format: cell-based; settings: ovcar-8, 72 h, 0.5 µM; procedure, shortened: as §1
# [10] = target: T1, ATP-dependent translocase ABCB1; test: Inhibition of ABCB1 in human NCI-ADR-RES cells assessed as potentiation of doxorubicin-induced cytotoxicity by measuring doxorubicin resistance ratio at 100 nM after 72 hrs by MTT assay relative to parental OVCAR8 cells (reference value: 46); format: cell-based; settings: ovcar-8, 72 h, 0.1 µM; procedure, shortened: as §1
# [11] = target: T1, ATP-dependent translocase ABCB1; test: Inhibition of ABCB1 in human NCI-ADR-RES cells assessed as potentiation of colchicine-induced cytotoxicity by measuring colchicine resistance ratio at 100 nM after 72 hrs by MTT assay relative to parental OVCAR8 cells (reference value: 59); format: cell-based; settings: ovcar-8, 72 h, 0.1 µM; procedure, shortened: as §1
# [12] = target: T1, ATP-dependent translocase ABCB1; test: Inhibition of ABCB1 in human NCI-ADR-RES cells assessed as potentiation of colchicine-induced cytotoxicity by measuring colchicine resistance ratio at 50 nM after 72 hrs by MTT assay relative to parental OVCAR8 cells (reference value: 59); format: cell-based; settings: ovcar-8, 72 h, 0.05 µM; procedure, shortened: as §1
# [13] = target: T1, ATP-dependent translocase ABCB1; test: Inhibition of ABCB1 in human NCI-ADR-RES cells assessed as potentiation of vincristine-induced cytotoxicity by measuring vincristine resistance ratio at 500 nM after 72 hrs by MTT assay relative to parental OVCAR8 cells (reference value: 435); format: cell-based; settings: ovcar-8, 72 h, 0.5 µM; procedure, shortened: as §1
# [14] = target: T1, ATP-dependent translocase ABCB1; test: Inhibition of ABCB1 in human NCI-ADR-RES cells assessed as potentiation of vincristine-induced cytotoxicity by measuring vincristine resistance ratio at 100 nM after 72 hrs by MTT assay relative to parental OVCAR8 cells (reference value: 435); format: cell-based; settings: ovcar-8, 72 h, 0.1 µM; procedure, shortened: as §1
# KB 3-1 [15] = test: Induction of apoptosis in human KB-3-1 cells assessed as early apoptotic cells at 1 uM after 48 hrs by Annexin V-FITC/propidium iodide staining based FACS analysis (reference value: 5.1%); format: functional
# KB 3-1 [16] = test: Induction of apoptosis in human KB-3-1 cells assessed as late apoptotic cells at 1 uM after 48 hrs by Annexin V-FITC/propidium iodide staining based FACS analysis (reference value: 5.8%); format: functional
# KB 3-1 [17] = test: Induction of apoptosis in human KB-3-1 cells assessed as necrotic cells at 1 uM after 48 hrs by Annexin V-FITC/propidium iodide staining based FACS analysis (reference value: 0.7%); format: functional
# KB-V1 [18] = test: Induction of apoptosis in human KBV1 cells assessed as viable cells at 1 uM after 48 hrs by Annexin V-FITC/propidium iodide staining based FACS analysis (reference value: 86.1%); format: functional; settings: KB-V1, 48 h, read-out: Activity
# KB-V1 [19] = test: Induction of apoptosis in human KBV1 cells assessed as late apoptotic cells at 1 uM after 48 hrs by Annexin V-FITC/propidium iodide staining based FACS analysis (reference value: 7.6%); format: functional
# KB-V1 [20] = test: Induction of apoptosis in human KBV1 cells assessed as necrotic cells at 1 uM after 48 hrs by Annexin V-FITC/propidium iodide staining based FACS analysis (reference value: 1%); format: functional
# KB 3-1 [21] = test: Potentiation of colchicine-induced apoptosis in human KB-3-1 cells assessed as early apoptotic cells at 1 uM after 48 hrs by Annexin V-FITC/propidium iodide staining based FACS analysis (reference value: 30.5%); format: functional
# KB 3-1 [22] = test: Potentiation of colchicine-induced apoptosis in human KB-3-1 cells assessed as late apoptotic cells at 1 uM after 48 hrs by Annexin V-FITC/propidium iodide staining based FACS analysis (reference value: 25.7%); format: functional
# [23] = target: T1, ATP-dependent translocase ABCB1; test: Induction of Vanadate-sensitive ABCB1 (unknown origin) assessed as ATPase activity by measuring concentration required for 50% maximal stimulation by Pgp-glo assay
# Procedure, shortened: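 Vanadate-sensitive ABCB1 ATPase activity was measured with the Pgp-Glo system using […], across 0–1 μM test compound. Points are the mean of at least three independent experiments.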
compound,measurement,setting,value
COc1ccc2cc1Oc1ccc(cc1)C[C@H]1c3cc(c(OC)cc3CCN1C)Oc1c(OC)c(OC)c(OC)c3c1[C@H](C2)N(C)CC3 [HERNANDEZINE],Ratio,[1],11
same,Ratio,[2],8
same,Ratio,[3],7
same,Ratio,[4],547
same,inhibition (INH),[5],Active
same,Ratio,[6],5
same,Ratio,[7],31
same,Ratio,[8],3
same,Ratio,[9],2
same,Ratio,[10],11
same,Ratio,[11],23
same,Ratio,[12],46
same,Ratio,[13],19
same,Ratio,[14],433
same,Activity,KB 3-1 [15],6.6%
same,Activity,KB 3-1 [16],4.4%
same,Activity,KB 3-1 [17],0.2%
same,viability at 1 µM,KB-V1 [18],87.6%
same,Activity,KB-V1 [19],6.7%
same,Activity,KB-V1 [20],1%
same,Activity,KB 3-1 [21],31.1%
same,Activity,KB 3-1 [22],26.4%
same,Activity,[23]; human,Dose-dependent effect
same,EC50,[23]; read-out: Activity,20 nM
